In ChEMBL document CHEMBL2046398, “Optimization of (2,3-dihydro-1-benzofuran-3-yl)acetic acids: discovery of a non-free fatty acid-like, highly bioavailable G protein-coupled receptor 40/free fatty acid receptor 1 agonist as a glucose-dependent insulinotropic agent” (J Med Chem, 2012):
Activity calls are given as the source filed them. The rule behind the calls is not given here.

Legend:
[1] = target: Free fatty acid receptor 1 (Rattus norvegicus, UniProt Q8K3T4); experiment: Displacement of 3-[4-({2',6'-dimethyl-6-[(4-[3H])-phenylmethoxy]biphenyl-3-yl}methoxy)phenyl]propanoic acid from rat GPR40 expressed in CHO cells after 90 mins by liquid scintillation counting in the presence of 0.2%BSA; assay type: cell-based
Chain of Free fatty acid receptor 1 (Rattus norvegicus, UniProt Q8K3T4) (Q8K3T4 whole entry): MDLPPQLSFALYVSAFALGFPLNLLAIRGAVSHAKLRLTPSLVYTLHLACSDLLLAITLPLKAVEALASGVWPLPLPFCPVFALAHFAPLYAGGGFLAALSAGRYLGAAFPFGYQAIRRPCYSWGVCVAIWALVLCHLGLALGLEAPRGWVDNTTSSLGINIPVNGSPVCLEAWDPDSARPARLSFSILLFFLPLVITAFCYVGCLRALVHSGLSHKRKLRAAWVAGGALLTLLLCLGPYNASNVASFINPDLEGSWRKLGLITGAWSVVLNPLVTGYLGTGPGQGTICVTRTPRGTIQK
Procedure, shortened: (§1)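 Membranes came from CHO lines stably expressing human or rat GPR40/FFA1. Assay buffer was 25 mmol/L Tris-HCl pH 7.5 with 5 mmol/L EDTA, protease inhibitors, 0.05% CHAPS and 0.2% fatty-acid-free BSA. Compounds competed with 2 or 6 nmol/L tritiated phenylpropanoic acid ligand for 90 min at room temperature. Bound ligand was filtered and counted by scintillation. Nonspecific binding used 10 μmol/L unlabeled ligand. IC50 was converted to Ki by Cheng–Prusoff using the measured Kd.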

[2] = Lipophilicity, log D of the compound at pH 7.4 by HPLC analysis; assay type: physicochemical; details: buffer
Procedure, shortened: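 Log D at pH 7.4 was estimated from HPLC relative retention time against standard compounds.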

HepG2 = experiment: Induction of apoptosis in human HepG2 cells assessed as caspase 3/7 activity at 30 uM after 1 day by CaspaseGlo assay relative to staurosporine; assay type: cell-based; details: hepg2, 24 h
Procedure, shortened: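 HepG2 cells were seeded at 2 × 10⁴ cells/well. They were exposed to compounds for 1 day in DMEM with 0.5% FBS, 2 mM L-glutamine and 1 mM pyruvate. Caspase-3/7 was read by Caspase-Glo luminescence, n = 3. Values are % = (RLU compound − RLU 1% DMSO)/(RLU 30 μM staurosporine − RLU 1% DMSO) × 100.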

[3] = target: T1, Free fatty acid receptor 1 (Homo sapiens, UniProt O14842); experiment: Agonist activity at human GP40 receptor expressed in CHO cells assessed as increase in intracellular calcium level at 10 uM for 90 secs by FLIPR assay in the presence of 0.1% BSA relative to gamma-linolenic acid; assay type: functional, cell-based
T1 sequence (O14842 whole entry): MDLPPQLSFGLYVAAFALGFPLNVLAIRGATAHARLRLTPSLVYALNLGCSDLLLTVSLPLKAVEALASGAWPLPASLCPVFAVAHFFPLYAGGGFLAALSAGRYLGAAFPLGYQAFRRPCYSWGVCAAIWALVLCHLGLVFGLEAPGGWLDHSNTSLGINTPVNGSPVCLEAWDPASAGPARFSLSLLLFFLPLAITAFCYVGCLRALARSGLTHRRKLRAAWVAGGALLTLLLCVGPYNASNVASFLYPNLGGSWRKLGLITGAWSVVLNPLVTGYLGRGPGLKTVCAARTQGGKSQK
Procedure, shortened: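 CHO dhfr cells stably expressing human GPR40/FFA1 (NM_005303) plated overnight at 37 °C, 5% CO₂, then loaded 60 min at 37 °C with Fluo 4 AM (2.5 μg/mL), 2.5 mmol/L probenecid and 0.1% fatty acid-free BSA. Ca²⁺ rise after compound addition read on FLIPR Tetra for 90 s. Activity = (test − vehicle)/(10 μM γ-linolenic acid − vehicle) × 100.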

[4] = target: T1, Free fatty acid receptor 1; experiment: Displacement of 3-[4-({2',6'-dimethyl-6-[(4-[3H])-phenylmethoxy]biphenyl-3-yl}methoxy)phenyl]propanoic acid from human GPR40 expressed in CHO cells after 90 mins by liquid scintillation counting in the presence of 0.2% BSA; assay type: cell-based; procedure, shortened: as §1
[5] = target: T1, Free fatty acid receptor 1; experiment: Agonist activity at human GP40 receptor expressed in CHO cells assessed as increase in intracellular calcium level for 90 secs by FLIPR assay in the presence of 0.1% BSA; assay type: functional, cell-based
Rattus norvegicus [6] = experiment: Insulinotropic activity in po dosed fasted Wistar fatty rat assessed as […] administered 4 hr prior to glucose-challenge by oral glucose tolerance test relative to vehicle control; assay type: functional
Procedure, shortened: (§2)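 Female Wistar fatty rats, 12–17 weeks old, were fasted overnight. They were dosed orally with compound in 0.5% methylcellulose 1 h (1 mg/kg) or 4 h (3 mg/kg) before a 1 g/kg oral glucose load. Plasma glucose was sampled to 120 min, n = 6. Effective dose was defined by statistical significance on plasma glucose AUC versus vehicle.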

Rattus norvegicus [7] = experiment: Insulinotropic activity in Goto-Kakizaki rat assessed as decrease in plasma glucose level at 1 to 10 mg/kg, po administered 1 hr prior to glucose-challenge by oral glucose tolerance test; assay type: functional, organism-based; details: TDE = time-dependent effect
Procedure, shortened: (§3)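 Male GK rats, 41 weeks old, were fasted overnight. They received compound suspended in 0.5% methylcellulose orally, 1–10 mg/kg, 1 h before a 1 g/kg oral glucose load. Tail-vein blood was taken pre-dose, at 0 min and at 10, 30, 60 and 120 min. Plasma glucose was read by autoanalyzer and insulin by radioimmunoassay, with AUC0–120min. n = 6. Williams/Shirley–Williams tests versus vehicle.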

Rattus norvegicus [8] = experiment: Insulinotropic activity in Goto-Kakizaki rat assessed as increase in plasma insulin secretion at 1 to 10 mg/kg, po administered 1 hr prior to glucose-challenge by oral glucose tolerance test; assay type: functional, organism-based; details: TDE = time-dependent effect; procedure, shortened: as §3
Rattus norvegicus [9] = experiment: Insulinotropic activity in po dosed Goto-Kakizaki rat assessed as decrease in plasma glucose level administered 1 hr prior to glucose-challenge by oral glucose tolerance test; assay type: functional; procedure, shortened: as §3
Rattus norvegicus [10] = experiment: Insulinotropic activity in po dosed Goto-Kakizaki rat assessed as increase in plasma insulin secretion administered 1 hr prior to glucose-challenge by oral glucose tolerance test; assay type: functional; procedure, shortened: as §3
Rattus norvegicus [11] = experiment: Insulinotropic activity in Goto-Kakizaki rat assessed as increase in plasma insulin secretion at 1 to 10 mg/kg, po after 1 hr measured at glucose charge (0 mins)
Rattus norvegicus [12] = experiment: Insulinotropic activity in po dosed fasted Wistar fatty rat assessed as […] administered 1 hr prior to glucose-challenge by oral glucose tolerance test relative to vehicle control; assay type: functional; procedure, shortened: as §2

| Structure (SMILES) | Ki [1] [nM] | logD [2] | Efficacy [3] [%] | Ki [4] [nM] | EC50 [5] [nM] | Activity (HepG2) [%] | ED (Rattus norvegicus [6]) | Activity (Rattus norvegicus [7]) | Activity (Rattus norvegicus [8]) | Activity (Rattus norvegicus [9]) | Activity (Rattus norvegicus [10]) | Activity (Rattus norvegicus [11]) | ED (Rattus norvegicus [12]) | minimal effective dose (Rattus norvegicus [9]; read-out: MED) [mg/kg] | minimal effective dose (Rattus norvegicus [10]; read-out: MED) [mg/kg] |
| --- | --- | --- | --- | --- | --- | --- | --- | --- | --- | --- | --- | --- | --- | --- | --- |
| Cc1cc(OCc2cccc3nccn23)cc(C)c1-c1cccc(COc2ccc3c(c2)OC[C@H]3CC(=O)O)c1 | 190 | 3.8 | 107 | 15 | 17 | 17.7 | – | – | – | – | – | – | – | – | – |
| Cc1cc(OC2CCN(C)CC2)cc(C)c1-c1cccc(COc2ccc3c(c2)OC[C@H]3CC(=O)O)c1.Cl | 66 | 3.1 | 107 | 8.8 | 19 | -1.3 | inactive | – | – | – | – | – | – | – | – |
| Cc1c(C)c(-c2cccc(COc3ccc4c(c3)OC[C@H]4CC(=O)O)c2)c(C)c(C)c1OCCCS(C)(=O)=O | 120 | 3.12 | 104 | 33 | 18 | -1.1 | – | – | – | – | – | – | – | – | – |
| Cc1cc(OC2CCS(=O)(=O)CC2)cc(C)c1-c1cccc(COc2ccc3c(c2)OCC3CC(=O)O)c1 (racemic) | 210 | 2.77 | 103 | 83 | 39 | 0.4 | – | – | – | – | – | – | – | – | – |
| Cc1c(Cl)c(OCCCS(C)(=O)=O)c(Cl)c(C)c1-c1cccc(COc2ccc3c(c2)OC[C@H]3CC(=O)O)c1 | 59 | 3.53 | 104 | 12 | 17 | 16.1 | – | – | – | – | – | – | – | – | – |
| CCc1cc(OCCCS(C)(=O)=O)cc(CC)c1-c1cccc(COc2ccc3c(c2)OC[C@H]3CC(=O)O)c1 | 56 | 3.17 | 104 | 11 | 17 | 12.4 | – | – | – | – | – | – | – | – | – |
| Cc1cc(OCC2(O)CCS(=O)(=O)CC2)cc(C)c1-c1cccc(COc2ccc3c(c2)OC[C@H]3CC(=O)O)c1 | 170 | 2.43 | 107 | 24 | 13 | -1.8 | 3 mg/kg | – | – | – | – | – | inactive | – | – |
| Cc1cc(OC2CCS(=O)(=O)CC2)cc(C)c1-c1cccc(COc2ccc3c(c2)OC[C@H]3CC(=O)O)c1 | 170 | 2.75 | 103 | 36 | 22 | -2.5 | 3 mg/kg | – | – | – | – | – | 1 mg/kg | – | – |
| Cc1cc(OC2CCS(=O)(=O)CC2)c(F)c(C)c1-c1cccc(COc2ccc3c(c2)OC[C@H]3CC(=O)O)c1 | 270 | 2.95 | 104 | 31 | 19 | 7.9 | – | – | – | – | – | – | – | – | – |
| Cc1cc(OCC2(C)COC2)cc(C)c1-c1cccc(COc2ccc3c(c2)OC[C@H]3CC(=O)O)c1 | 110 | 3.88 | 103 | 25 | 18 | 21.1 | – | – | – | – | – | – | – | – | – |
| Cc1cc(OCC2(C)COC2)cc(C)c1-c1cccc(COc2ccc3c(c2)OC[C@@H]3CC(=O)O)c1 | 2200 | 3.88 | 103 | 270 | 270 | 20.9 | – | – | – | – | – | – | – | – | – |
| Cc1nc(C)c(COc2cc(C)c(-c3cccc(COc4ccc5c(c4)OC[C@H]5CC(=O)O)c3)c(C)c2)s1 | 360 | 4.27 | 107 | 12 | 18 | 23.1 | – | – | – | – | – | – | – | – | – |
| Cc1cc(OCCCN2CCCC2=O)cc(C)c1-c1cccc(COc2ccc3c(c2)OC[C@H]3CC(=O)O)c1 | 170 | 3.22 | 107 | 31 | 17 | 3.9 | – | – | – | – | – | – | – | – | – |
| Cc1cc(OCCCS(C)(=O)=O)cc(C)c1-c1cccc(COc2ccc3c(c2)OC[C@H]3CC(=O)O)c1.O | – | – | – | – | – | – | 3 mg/kg | – | – | – | – | – | 1 mg/kg | 3 | 10 |
| Cc1c(C)c(-c2cccc(COc3ccc4c(c3)OC[C@H]4CC(=O)O)c2)c(C)c(C)c1OC1CCS(=O)(=O)CC1 | 400 | 3.35 | 104 | 40 | 29 | 12.3 | – | – | – | – | – | – | – | – | – |
| Cc1cc(OCC2(C)COC2)cc(C)c1-c1cccc(COc2ccc3c(c2)OCC3CC(=O)O)c1 (racemic) | 83 | 3.86 | 103 | 21 | 24 | 23.6 | – | – | – | – | – | – | – | – | – |
| Cc1cc(OC2CCS(=O)(=O)CC2)cc(C)c1-c1cccc(COc2ccc3c(c2)OC[C@@H]3CC(=O)O)c1 | 510 | 2.84 | 103 | 300 | 290 | 1.3 | – | – | – | – | – | – | – | – | – |

More lines, main results first:

| Ki [1] [nM] | logD [2] | Efficacy [3] [%] | Ki [4] [nM] | EC50 [5] [nM] | Structure (SMILES) | Activity (HepG2) [%] | ED (Rattus norvegicus [6]) | Activity (Rattus norvegicus [7]) | Activity (Rattus norvegicus [8]) | Activity (Rattus norvegicus [9]) | Activity (Rattus norvegicus [10]) | Activity (Rattus norvegicus [11]) | ED (Rattus norvegicus [12]) | minimal effective dose (Rattus norvegicus [9]; read-out: MED) [mg/kg] | minimal effective dose (Rattus norvegicus [10]; read-out: MED) [mg/kg] |
| --- | --- | --- | --- | --- | --- | --- | --- | --- | --- | --- | --- | --- | --- | --- | --- |
| 300 | 3.83 | 103 | – | – | CCOCCOc1cc(C)c(-c2cccc(COc3ccc4c(c3)OCC4CC(=O)O)c2)c(C)c1 (racemic) | 3.2 | – | – | – | – | – | – | – | – | – |
| – | 2.58 | – | – | – | Cc1cc(OCCCS(C)(=O)=O)cc(C)c1-c1cccc(COc2ccc3c(c2)OC[C@H]3CC(=O)O)c1 [listing 1 of 2 here] | -2.1 | – | – | – | – | – | – | – | – | – |
| 240 | 3.86 | 103 | – | – | CCOCCOc1cc(C)c(-c2cccc(COc3ccc4c(c3)OC[C@H]4CC(=O)O)c2)c(C)c1 | 1.5 | – | – | – | – | – | – | – | – | – |
| – | – | 107 | – | – | Cc1cc(OCCCS(C)(=O)=O)cc(C)c1-c1cccc(COc2ccc3c(c2)OC[C@H]3CC(=O)O)c1 [listing 2 of 2 here] | – | – | tde | tde | Dose-dependent effect | Dose-dependent effect | Active | – | – | – |
| 110 | 3.07 | 104 | 19 | 16 | Cc1cc(OCCCS(C)(=O)=O)c(Cl)c(C)c1-c1cccc(COc2ccc3c(c2)OC[C@H]3CC(=O)O)c1 | 8.3 | – | – | – | – | – | – | – | – | – |
| 200 | 2.68 | 104 | 18 | 16 | Cc1cc(OCCCS(C)(=O)=O)c(F)c(C)c1-c1cccc(COc2ccc3c(c2)OC[C@H]3CC(=O)O)c1 | -1.1 | 3 mg/kg | – | – | – | – | – | 1 mg/kg | – | – |
| 170 | 2.73 | 107 | 37 | 14 | CCS(=O)(=O)CCOc1cc(C)c(-c2cccc(COc3ccc4c(c3)OC[C@H]4CC(=O)O)c2)c(C)c1 | -1.3 | 3 mg/kg | – | – | – | – | – | – | – | – |
| 7400 | 3.86 | 103 | – | – | CCOCCOc1cc(C)c(-c2cccc(COc3ccc4c(c3)OC[C@@H]4CC(=O)O)c2)c(C)c1 | 10.5 | – | – | – | – | – | – | – | – | – |
